Legend:
[1] = target: RAC-alpha serine/threonine-protein kinase (Homo sapiens) (UniProt P31749); assay: Inhibition of AKT1/PKBalpha at 10 uM by HTRF assay relative to control
Summary of the method: (§1)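 HTRF kinase assay, one panel of kinases. Inhibitor stock 50 µM in 100% DMSO; tested at 10 µM. ATP and substrate at final levels near Km. Final buffer: 50 mM Hepes/NaOH pH 7.4, 40 µM Na3VO4, 0.005% Tween-20, 1 mM DTT, MnCl2 or MgCl2 at kinase-dependent levels. Started by adding ATP/substrate. Reaction run at room temperature, time varied by kinase. Detection mix in 50 mM Hepes pH 7.4, 0.1% BSA, 150 mM KF, incubated ≥1 h at room temperature. Activity expressed as % of uninhibited control; n=2.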

[2] = target: T1, Serine/threonine-protein kinase Chk1 (Homo sapiens) (UniProt O14757); assay: Inhibition of CHK1 at 10 uM by HTRF assay relative to control; summary of the method: as §1
T1 sequence (whole entry): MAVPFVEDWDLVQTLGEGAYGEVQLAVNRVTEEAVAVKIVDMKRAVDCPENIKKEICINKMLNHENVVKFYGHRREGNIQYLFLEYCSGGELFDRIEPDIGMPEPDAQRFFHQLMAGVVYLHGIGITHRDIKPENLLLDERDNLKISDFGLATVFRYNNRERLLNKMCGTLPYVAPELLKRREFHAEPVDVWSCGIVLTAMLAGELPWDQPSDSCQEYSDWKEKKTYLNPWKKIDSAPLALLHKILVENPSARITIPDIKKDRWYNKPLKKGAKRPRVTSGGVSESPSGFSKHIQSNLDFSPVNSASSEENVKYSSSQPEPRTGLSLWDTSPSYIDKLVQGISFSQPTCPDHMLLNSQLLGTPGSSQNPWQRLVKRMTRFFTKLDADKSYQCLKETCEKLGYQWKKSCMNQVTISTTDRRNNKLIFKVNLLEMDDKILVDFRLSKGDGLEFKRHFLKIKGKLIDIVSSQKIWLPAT

[3] = target: Cyclin-dependent kinase 1 (Homo sapiens) (UniProt P06493); assay: Inhibition of CDK1 at 10 uM by HTRF assay relative to control; summary of the method: as §1
[4] = target: Mitogen-activated protein kinase 14 (Homo sapiens) (UniProt Q16539); assay: Inhibition of p38alpha at 10 uM by HTRF assay relative to control; summary of the method: as §1
[5] = target: Epidermal growth factor receptor (Homo sapiens) (UniProt P00533); assay: Inhibition of EGFR at 10 uM by HTRF assay relative to control; summary of the method: as §1
[6] = target: Cyclin-dependent kinase 2 (Homo sapiens) (UniProt P24941); assay: Inhibition of CDK2 at 10 uM by HTRF assay relative to control; summary of the method: as §1
[7] = target: T2, Mitogen-activated protein kinase 12 (Homo sapiens) (UniProt P53778); assay: Inhibition of p38-gamma at 10 uM by HTRF assay relative to control; summary of the method: as §1
T2 sequence (whole entry): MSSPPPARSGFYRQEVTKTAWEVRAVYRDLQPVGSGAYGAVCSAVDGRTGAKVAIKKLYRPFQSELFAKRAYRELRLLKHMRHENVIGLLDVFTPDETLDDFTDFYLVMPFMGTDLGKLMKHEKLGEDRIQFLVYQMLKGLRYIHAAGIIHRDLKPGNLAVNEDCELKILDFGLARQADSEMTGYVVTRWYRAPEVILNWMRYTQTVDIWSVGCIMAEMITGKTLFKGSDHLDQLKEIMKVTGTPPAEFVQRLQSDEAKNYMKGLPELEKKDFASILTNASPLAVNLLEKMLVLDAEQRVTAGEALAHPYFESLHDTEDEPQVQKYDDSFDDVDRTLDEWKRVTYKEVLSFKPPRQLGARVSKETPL

[8] = target: Serine/threonine-protein kinase Chk2 (Homo sapiens) (UniProt O96017); assay: Inhibition of CHK2 at 10 uM by HTRF assay relative to control; summary of the method: as §1
[9] = target: Focal adhesion kinase 1 (Homo sapiens) (UniProt Q05397); assay: Inhibition of FAK at 10 uM by HTRF assay relative to control; summary of the method: as §1
[10] = target: Tyrosine-protein kinase ABL1 (Homo sapiens) (UniProt P00519); assay: Inhibition of Abl at 10 uM by HTRF assay relative to control; summary of the method: as §1
[11] = target: T3, Calcium/calmodulin-dependent protein kinase type IV (Homo sapiens) (UniProt Q16566); assay: Inhibition of CaMK4 at 10 uM by HTRF assay relative to control; summary of the method: as §1
T3 sequence (whole entry): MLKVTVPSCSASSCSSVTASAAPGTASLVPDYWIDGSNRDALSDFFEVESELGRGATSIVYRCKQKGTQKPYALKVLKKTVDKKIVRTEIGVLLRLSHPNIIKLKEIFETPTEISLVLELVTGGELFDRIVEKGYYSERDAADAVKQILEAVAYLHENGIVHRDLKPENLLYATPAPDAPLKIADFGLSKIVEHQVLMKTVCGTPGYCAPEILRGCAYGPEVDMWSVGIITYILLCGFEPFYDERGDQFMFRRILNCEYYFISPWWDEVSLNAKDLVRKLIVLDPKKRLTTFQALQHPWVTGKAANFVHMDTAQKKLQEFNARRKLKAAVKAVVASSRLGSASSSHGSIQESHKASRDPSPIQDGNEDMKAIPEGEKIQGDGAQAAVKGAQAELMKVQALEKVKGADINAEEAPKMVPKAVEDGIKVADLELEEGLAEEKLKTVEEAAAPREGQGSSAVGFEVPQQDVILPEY

[12] = target: MAP kinase-activated protein kinase 2 (Homo sapiens) (UniProt P49137); assay: Inhibition of MAPKAPK2 at 10 uM by HTRF assay relative to control; summary of the method: as §1
[13] = target: Vascular endothelial growth factor receptor 2 (Homo sapiens) (UniProt P35968); assay: Inhibition of KDR at 10 uM by HTRF assay relative to control; summary of the method: as §1
[14] = target: Rho-associated protein kinase 2 (Homo sapiens) (UniProt O75116); assay: Inhibition of ROCK2 at 10 uM by HTRF assay relative to control; summary of the method: as §1
[15] = target: Mitogen-activated protein kinase 8 (Homo sapiens) (UniProt P45983); assay: Inhibition of JNK1 at 10 uM by HTRF assay relative to control; summary of the method: as §1
[16] = target: Vascular endothelial growth factor receptor 1 (Homo sapiens) (UniProt P17948); assay: Inhibition of FLT1 at 10 uM by HTRF assay relative to control; summary of the method: as §1
Sequence of Vascular endothelial growth factor receptor 1 (Homo sapiens) (P17948 whole entry): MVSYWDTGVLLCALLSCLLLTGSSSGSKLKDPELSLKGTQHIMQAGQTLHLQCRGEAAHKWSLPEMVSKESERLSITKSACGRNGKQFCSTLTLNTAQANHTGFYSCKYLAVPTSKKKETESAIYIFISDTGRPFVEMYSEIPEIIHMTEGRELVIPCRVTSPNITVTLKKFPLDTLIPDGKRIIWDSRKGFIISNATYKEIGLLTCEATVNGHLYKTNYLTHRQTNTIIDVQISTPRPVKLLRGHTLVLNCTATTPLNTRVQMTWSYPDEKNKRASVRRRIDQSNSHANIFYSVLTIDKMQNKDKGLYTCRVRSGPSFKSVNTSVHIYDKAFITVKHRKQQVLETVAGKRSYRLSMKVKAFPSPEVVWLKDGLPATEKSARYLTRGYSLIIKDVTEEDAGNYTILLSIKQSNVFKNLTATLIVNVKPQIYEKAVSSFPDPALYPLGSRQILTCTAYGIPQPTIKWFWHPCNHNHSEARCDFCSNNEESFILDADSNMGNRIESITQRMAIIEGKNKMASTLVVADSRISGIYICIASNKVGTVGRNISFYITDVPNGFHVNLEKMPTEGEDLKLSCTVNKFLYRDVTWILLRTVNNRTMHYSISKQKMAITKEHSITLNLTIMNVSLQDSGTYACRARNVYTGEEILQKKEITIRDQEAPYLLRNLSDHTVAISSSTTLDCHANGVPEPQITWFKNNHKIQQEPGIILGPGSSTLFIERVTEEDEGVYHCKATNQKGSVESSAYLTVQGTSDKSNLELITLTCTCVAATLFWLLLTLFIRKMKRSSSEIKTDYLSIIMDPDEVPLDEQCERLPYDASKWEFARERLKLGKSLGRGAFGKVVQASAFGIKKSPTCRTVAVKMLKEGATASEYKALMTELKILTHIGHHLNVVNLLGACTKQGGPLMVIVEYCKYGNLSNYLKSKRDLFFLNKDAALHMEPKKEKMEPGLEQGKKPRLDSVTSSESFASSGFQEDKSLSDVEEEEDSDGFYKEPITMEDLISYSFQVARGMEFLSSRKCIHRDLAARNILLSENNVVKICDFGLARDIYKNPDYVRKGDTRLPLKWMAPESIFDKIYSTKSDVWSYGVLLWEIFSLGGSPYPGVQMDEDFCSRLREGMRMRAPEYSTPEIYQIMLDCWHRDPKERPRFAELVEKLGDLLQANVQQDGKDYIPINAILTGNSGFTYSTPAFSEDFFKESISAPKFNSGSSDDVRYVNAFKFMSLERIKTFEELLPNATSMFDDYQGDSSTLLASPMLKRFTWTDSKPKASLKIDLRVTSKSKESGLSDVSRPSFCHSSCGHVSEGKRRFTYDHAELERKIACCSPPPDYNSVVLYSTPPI

Sequence of Serine/threonine-protein kinase Chk2 (Homo sapiens) (O96017 whole entry): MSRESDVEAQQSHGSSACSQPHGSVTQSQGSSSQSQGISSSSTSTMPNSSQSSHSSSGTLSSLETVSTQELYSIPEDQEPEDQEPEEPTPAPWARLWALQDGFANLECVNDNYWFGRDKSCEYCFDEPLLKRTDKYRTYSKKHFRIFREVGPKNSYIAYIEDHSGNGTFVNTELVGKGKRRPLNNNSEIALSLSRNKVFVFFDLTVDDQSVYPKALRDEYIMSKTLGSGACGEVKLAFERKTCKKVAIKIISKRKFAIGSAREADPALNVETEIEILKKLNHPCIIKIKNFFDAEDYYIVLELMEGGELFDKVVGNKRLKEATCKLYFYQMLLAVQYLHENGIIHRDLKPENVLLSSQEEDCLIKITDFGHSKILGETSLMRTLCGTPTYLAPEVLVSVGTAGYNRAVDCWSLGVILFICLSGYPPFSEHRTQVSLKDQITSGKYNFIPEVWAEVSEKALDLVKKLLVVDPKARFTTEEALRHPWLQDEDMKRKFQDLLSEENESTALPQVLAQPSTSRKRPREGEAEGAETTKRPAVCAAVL
Sequence of Rho-associated protein kinase 2 (Homo sapiens) (O75116 whole entry, looked up): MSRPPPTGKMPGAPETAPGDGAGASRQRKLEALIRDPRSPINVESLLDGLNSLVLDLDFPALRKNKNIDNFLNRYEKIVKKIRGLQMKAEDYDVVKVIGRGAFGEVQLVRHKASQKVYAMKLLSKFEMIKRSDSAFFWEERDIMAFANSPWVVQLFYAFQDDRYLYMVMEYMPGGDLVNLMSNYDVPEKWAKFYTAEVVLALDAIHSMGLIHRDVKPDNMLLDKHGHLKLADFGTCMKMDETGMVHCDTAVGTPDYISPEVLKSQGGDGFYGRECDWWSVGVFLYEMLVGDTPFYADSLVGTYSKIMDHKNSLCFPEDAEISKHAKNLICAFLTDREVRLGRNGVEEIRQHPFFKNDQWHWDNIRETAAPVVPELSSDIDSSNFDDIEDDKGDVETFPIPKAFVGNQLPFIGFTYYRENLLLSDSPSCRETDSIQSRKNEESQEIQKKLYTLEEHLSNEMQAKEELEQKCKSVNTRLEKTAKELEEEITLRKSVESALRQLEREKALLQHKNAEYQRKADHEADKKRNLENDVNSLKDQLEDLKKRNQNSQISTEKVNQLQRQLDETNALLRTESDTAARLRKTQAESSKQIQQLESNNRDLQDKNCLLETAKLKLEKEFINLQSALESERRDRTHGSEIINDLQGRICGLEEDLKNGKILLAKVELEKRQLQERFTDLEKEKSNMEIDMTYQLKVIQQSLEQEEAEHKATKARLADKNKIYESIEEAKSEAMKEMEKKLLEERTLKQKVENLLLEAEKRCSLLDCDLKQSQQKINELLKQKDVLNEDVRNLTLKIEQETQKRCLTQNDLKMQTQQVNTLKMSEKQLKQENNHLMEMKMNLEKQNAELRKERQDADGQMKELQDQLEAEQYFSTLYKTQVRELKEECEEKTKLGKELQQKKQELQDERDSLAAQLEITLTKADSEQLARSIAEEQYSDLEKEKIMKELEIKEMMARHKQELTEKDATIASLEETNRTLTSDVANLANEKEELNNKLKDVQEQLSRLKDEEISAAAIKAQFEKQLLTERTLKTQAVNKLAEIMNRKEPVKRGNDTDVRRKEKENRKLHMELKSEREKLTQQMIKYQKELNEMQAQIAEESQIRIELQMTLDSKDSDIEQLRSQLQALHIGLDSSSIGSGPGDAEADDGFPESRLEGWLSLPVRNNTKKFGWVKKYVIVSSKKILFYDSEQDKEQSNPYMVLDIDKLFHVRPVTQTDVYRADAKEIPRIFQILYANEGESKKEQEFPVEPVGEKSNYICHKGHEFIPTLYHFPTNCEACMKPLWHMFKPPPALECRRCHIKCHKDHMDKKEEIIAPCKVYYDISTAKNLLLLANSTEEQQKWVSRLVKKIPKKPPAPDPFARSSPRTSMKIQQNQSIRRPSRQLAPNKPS
Sequence of Mitogen-activated protein kinase 8 (Homo sapiens) (P45983 whole entry): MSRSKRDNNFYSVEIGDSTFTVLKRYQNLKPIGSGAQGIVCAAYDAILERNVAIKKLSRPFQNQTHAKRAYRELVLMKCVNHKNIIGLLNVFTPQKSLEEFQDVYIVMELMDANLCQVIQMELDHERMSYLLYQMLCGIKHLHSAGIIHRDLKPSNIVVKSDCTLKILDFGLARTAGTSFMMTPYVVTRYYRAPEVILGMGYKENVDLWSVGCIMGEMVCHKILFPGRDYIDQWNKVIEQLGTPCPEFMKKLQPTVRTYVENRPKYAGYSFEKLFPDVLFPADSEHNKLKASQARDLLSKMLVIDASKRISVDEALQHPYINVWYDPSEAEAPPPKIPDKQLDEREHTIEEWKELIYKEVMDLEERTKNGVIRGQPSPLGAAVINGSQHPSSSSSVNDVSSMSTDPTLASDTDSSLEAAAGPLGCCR
Sequence of Mitogen-activated protein kinase 14 (Homo sapiens) (Q16539 whole entry): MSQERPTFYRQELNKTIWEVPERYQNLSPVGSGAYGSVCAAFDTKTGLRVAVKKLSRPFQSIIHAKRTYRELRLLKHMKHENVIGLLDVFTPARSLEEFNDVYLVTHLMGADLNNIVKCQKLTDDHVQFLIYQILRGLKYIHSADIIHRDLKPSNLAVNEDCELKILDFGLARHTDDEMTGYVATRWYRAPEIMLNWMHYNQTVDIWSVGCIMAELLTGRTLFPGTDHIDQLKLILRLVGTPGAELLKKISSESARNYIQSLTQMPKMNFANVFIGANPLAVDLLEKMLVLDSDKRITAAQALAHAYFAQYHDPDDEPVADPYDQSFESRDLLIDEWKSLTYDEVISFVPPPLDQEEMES
Sequence of Cyclin-dependent kinase 1 (Homo sapiens) (P06493 whole entry, looked up): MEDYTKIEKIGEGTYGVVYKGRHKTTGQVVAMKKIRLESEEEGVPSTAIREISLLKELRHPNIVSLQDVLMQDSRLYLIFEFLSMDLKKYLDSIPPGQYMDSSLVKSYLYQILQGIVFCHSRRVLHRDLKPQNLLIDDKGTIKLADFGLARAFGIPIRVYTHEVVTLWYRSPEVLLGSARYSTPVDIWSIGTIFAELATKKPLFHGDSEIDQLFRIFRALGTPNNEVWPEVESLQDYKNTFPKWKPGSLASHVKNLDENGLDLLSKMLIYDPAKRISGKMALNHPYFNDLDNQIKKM
Sequence of MAP kinase-activated protein kinase 2 (Homo sapiens) (P49137 whole entry, looked up): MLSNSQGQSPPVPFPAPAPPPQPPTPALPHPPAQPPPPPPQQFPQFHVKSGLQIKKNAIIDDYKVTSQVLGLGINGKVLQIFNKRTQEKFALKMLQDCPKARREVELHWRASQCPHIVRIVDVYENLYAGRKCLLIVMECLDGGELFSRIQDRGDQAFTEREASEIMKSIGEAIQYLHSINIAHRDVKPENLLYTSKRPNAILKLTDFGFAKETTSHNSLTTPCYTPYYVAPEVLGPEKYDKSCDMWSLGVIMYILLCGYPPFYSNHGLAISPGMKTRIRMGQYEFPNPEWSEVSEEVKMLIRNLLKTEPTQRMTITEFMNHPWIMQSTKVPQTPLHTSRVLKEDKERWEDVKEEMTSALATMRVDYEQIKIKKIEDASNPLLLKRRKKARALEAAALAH

| Structure (SMILES) | inhibition [1] | inhibition [2] | inhibition [3] | inhibition [4] | inhibition [5] | inhibition [6] | inhibition [7] | inhibition [8] | inhibition [9] | inhibition [10] | inhibition [11] | inhibition [12] | inhibition [13] | inhibition [14] | inhibition [15] | inhibition [16] |
| --- | --- | --- | --- | --- | --- | --- | --- | --- | --- | --- | --- | --- | --- | --- | --- | --- |
| COc1ccc(-c2noc(CN3CCN(c4cc(Nc5cccc(O)c5)ncn4)CC3)n2)cc1 | 0% | 2% | 0% | 1% | 17% | 6% | 0% | 0% | 3% | 0% | 0% | 0% | 0% | 0% | 0% | 0% |
| Cc1ccc(CN2CCN(c3nccc(C(C#N)c4ccccn4)n3)CC2)cc1 (stereo unspecified) | 0% | 8% | 0% | 2% | 0% | 7% | 0% | 0% | 3% | 5% | 0% | 0% | 0% | 0% | 2% | 0% |
| COC[C@@H]1CCCN1C(=O)[C@@H]1CCCN1c1nccc(Nc2ccccc2)n1 | 0% | 1% | 3% | 0% | 0% | 0% | 4% | 3% | 0% | 3% | 0% | 1% | 4% | 3% | 0% | 1% |
| COc1ccc(NC(=O)Cc2ccc(Nc3cc(N(C)c4cccc(C)c4)ncn3)cc2)cn1 | 0% | 4% | 0% | 2% | 62% | 6% | 1% | 1% | 5% | 13% | 0% | 0% | 8% | 0% | 4% | 20% |
| CN(CCCn1ccnc1)C(=O)[C@@H]1CCCN1c1nccc(Nc2ccccc2)n1 | 0% | 0% | 0% | 1% | 5% | 24% | 1% | 5% | 10% | 2% | 0% | 2% | 3% | 1% | 0% | 4% |
| Cc1cccc(Oc2ccnc(N3CCC[C@H]3C(=O)NCc3cccnc3)n2)c1 | 0% | 0% | 0% | 0% | 0% | 8% | 0% | 4% | 0% | 7% | 0% | 0% | 4% | 0% | 6% | 0% |
| Cc1cccc(Nc2cc(Nc3cccc(C(=O)N(CC(C)O)CC(C)O)c3)ncn2)c1 (stereo unspecified) | 2% | 3% | 0% | 11% | 100% | 3% | 0% | 1% | 20% | 75% | 0% | 0% | 83% | 2% | 7% | 83% |
| CC(=O)N1CCN(C(=O)c2cccc(Nc3cc(N(C)c4cccc(C)c4)ncn3)c2)CC1 | 0% | 2% | 0% | 4% | 99% | 9% | 3% | 0% | 17% | 47% | 0% | 0% | 41% | 0% | 0% | 5% |
| COC[C@@H]1CCCN1C(=O)[C@@H]1CCCN1c1cc(Nc2cccc(OC)c2)nc(N)n1 | 0% | 1% | 5% | 8% | 2% | 7% | 3% | 0% | 2% | 0% | 0% | 2% | 4% | 0% | 0% | 3% |
| O=C(COc1ccccc1)N1CCN(c2nccc(Nc3ccc4ncsc4c3)n2)CC1 | 1% | 4% | 0% | 7% | 81% | 8% | 5% | 6% | 15% | 8% | 0% | 0% | 35% | 7% | 34% | 3% |
| Cc1cccc(Nc2nccc3c2CN(C(=O)c2cc(C)n(C)c2C)CC3)c1 | 0% | 3% | 0% | 0% | 82% | 8% | 1% | 0% | 1% | 0% | 0% | 0% | 0% | 0% | 0% | 0% |
| O=C(NCc1cccnc1)c1cccc(-c2ccc(Nc3ccc4ncsc4c3)nn2)c1 | 5% | 6% | 0% | 0% | 27% | 0% | 5% | 28% | 67% | 23% | 0% | 6% | 62% | 93% | 55% | 43% |
| CN(C)CC(C)(C)CNC(=O)C1CCN(c2cc(N3CCOCC3)nc(N)n2)CC1 | 0% | 8% | 0% | 0% | 0% | 8% | 2% | 2% | 3% | 2% | 0% | 0% | 12% | 0% | 0% | 0% |
| O=C(NCCc1ccc(O)cc1)c1cccc(Nc2nccc(Nc3ccc4ncsc4c3)n2)c1 | 0% | 0% | 0% | 9% | 0% | 8% | 0% | 0% | 78% | 11% | 0% | 2% | 43% | 11% | 55% | 42% |
| Cc1cccc(N(C)c2cc(Nc3cccc(C(=O)NCc4ccc(N(C)C)cc4)c3)ncn2)c1 | 0% | 1% | 0% | 0% | 97% | 1% | 0% | 0% | 9% | 11% | 0% | 0% | 0% | 0% | 0% | 21% |
| COc1cccc(Nc2cc(Nc3cccc(C(=O)NCCCn4ccnc4)c3)nc(N)n2)c1 | 1% | 5% | 2% | 11% | 91% | 2% | 17% | 3% | 10% | 25% | 0% | 0% | 13% | 12% | 71% | 4% |

— ChEMBL document CHEMBL1150387, “Development and experimental validation of a docking strategy for the generation of kinase-targeted libraries” (J Med Chem, 2008)
